Results: ChEMBL document CHEMBL1129264, “Mercaptoacyl dipeptides as orally active dual inhibitors of angiotensin-converting enzyme and neutral endopeptidase” (1996)

Experiments:
[1] = biological target: T1, Angiotensin-converting enzyme (Rattus norvegicus) (UniProt P47820); assay: Compound was tested for plasma inhibition of Angiotensin I converting enzyme activity in the conscious rat. Expressed as Inhibition of AI pressor response at 6 hr at a dose of 14.4 mg/kg po; format: organism-based; parameters: dose 14.4 mg/kg
T1 sequence (whole entry): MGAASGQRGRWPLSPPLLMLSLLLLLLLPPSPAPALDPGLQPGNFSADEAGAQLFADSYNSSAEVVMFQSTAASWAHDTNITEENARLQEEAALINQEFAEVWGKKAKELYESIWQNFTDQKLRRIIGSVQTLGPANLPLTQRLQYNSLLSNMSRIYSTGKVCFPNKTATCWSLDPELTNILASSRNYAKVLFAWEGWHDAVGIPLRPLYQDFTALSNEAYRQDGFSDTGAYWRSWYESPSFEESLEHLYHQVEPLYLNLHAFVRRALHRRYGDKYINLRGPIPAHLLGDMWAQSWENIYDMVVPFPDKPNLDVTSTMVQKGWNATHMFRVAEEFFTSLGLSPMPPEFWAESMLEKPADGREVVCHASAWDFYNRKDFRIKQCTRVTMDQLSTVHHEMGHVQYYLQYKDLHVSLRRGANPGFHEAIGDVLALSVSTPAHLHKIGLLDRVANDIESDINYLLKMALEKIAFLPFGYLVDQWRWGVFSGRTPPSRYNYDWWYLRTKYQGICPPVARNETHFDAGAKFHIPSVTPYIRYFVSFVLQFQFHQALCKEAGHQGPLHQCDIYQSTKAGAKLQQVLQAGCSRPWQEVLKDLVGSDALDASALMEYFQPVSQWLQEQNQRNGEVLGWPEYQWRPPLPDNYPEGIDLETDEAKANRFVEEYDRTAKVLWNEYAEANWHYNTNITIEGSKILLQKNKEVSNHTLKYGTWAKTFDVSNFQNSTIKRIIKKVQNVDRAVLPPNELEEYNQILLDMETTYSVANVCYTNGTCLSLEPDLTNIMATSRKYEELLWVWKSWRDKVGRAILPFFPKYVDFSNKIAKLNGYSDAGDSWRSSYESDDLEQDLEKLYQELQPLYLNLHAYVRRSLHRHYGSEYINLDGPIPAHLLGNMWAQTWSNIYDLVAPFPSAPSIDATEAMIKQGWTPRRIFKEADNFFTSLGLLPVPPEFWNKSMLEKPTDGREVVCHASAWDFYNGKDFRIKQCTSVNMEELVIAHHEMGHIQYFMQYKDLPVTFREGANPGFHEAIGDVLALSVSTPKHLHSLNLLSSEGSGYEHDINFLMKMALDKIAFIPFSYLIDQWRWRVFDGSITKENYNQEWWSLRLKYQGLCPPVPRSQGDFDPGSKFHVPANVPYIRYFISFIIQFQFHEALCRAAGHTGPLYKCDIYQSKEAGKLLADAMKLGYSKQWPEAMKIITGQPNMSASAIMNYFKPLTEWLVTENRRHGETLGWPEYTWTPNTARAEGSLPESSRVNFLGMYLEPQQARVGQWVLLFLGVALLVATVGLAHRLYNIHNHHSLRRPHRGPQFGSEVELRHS
Summary of the method: (§1)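 Male conscious normotensive Sprague-Dawley rats (275-390 g), prepared under methohexital sodium (75 mg/kg ip) with femoral arterial and venous catheters. The next day, pressor responses to three angiotensin-I challenges (300 ng/kg iv) were recorded. Compound was then given orally and angiotensin-I challenges were repeated at set times. Percent inhibition is relative to the mean of the three baseline responses.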

[2] = biological target: T1, Angiotensin-converting enzyme (Rattus norvegicus); assay: Compound was tested for plasma inhibition of Angiotensin I converting enzyme activity in the conscious rat. Expressed as Inhibition of AI pressor response at 1 hr at a dose of 14.4 mg/kg po; format: organism-based; parameters: dose 14.4 mg/kg
Summary of the method: (§2)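 Male conscious normotensive Sprague-Dawley rats (275-390 g), given femoral arterial and venous catheters under methohexital sodium (75 mg/kg ip) anesthesia. Next day, pressor responses to three angiotensin-I challenges (300 ng/kg iv) recorded by direct arterial pressure. Compound then dosed orally, and AI challenge repeated at set times. Each post-dose response compared with the mean of the three baseline responses, giving % inhibition.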

[3] = biological target: T1, Angiotensin-converting enzyme (Rattus norvegicus); assay: Compound was tested for plasma inhibition of Angiotensin I converting enzyme activity in the conscious rat. Expressed as Inhibition of AI pressor response at 4 hr at a dose of 14.4 mg/kg po; format: organism-based; parameters: dose 14.4 mg/kg; summary of the method: as §1
[4] = biological target: T1, Angiotensin-converting enzyme (Rattus norvegicus); assay: Compound was tested for plasma inhibition of Angiotensin I converting enzyme activity in the conscious rat. Expressed as Inhibition of AI pressor response at 2 hr at a dose of 14.4 mg/kg po; format: organism-based; parameters: dose 14.4 mg/kg; summary of the method: as §2
[5] = biological target: T1, Angiotensin-converting enzyme (Rattus norvegicus); assay: Compound was tested for plasma inhibition of Angiotensin I converting enzyme activity in the conscious rat. Expressed as Inhibition of AI pressor response at 6 hr at a dose of 14.3 mg/kg po; format: organism-based; parameters: dose 14.3 mg/kg; summary of the method: as §1
[6] = biological target: T1, Angiotensin-converting enzyme (Rattus norvegicus); assay: Compound was tested for plasma inhibition of Angiotensin I converting enzyme activity in the conscious rat. Expressed as Inhibition of AI pressor response at 1 hr at a dose of 14.3 mg/kg po; format: organism-based; parameters: dose 14.3 mg/kg; summary of the method: as §2
[7] = biological target: T1, Angiotensin-converting enzyme (Rattus norvegicus); assay: Compound was tested for plasma inhibition of Angiotensin I converting enzyme activity in the conscious rat. Expressed as Inhibition of AI pressor response at 4 hr at a dose of 14.3 mg/kg po; format: organism-based; parameters: dose 14.3 mg/kg; summary of the method: as §1
[8] = biological target: T1, Angiotensin-converting enzyme (Rattus norvegicus); assay: Compound was tested for plasma inhibition of Angiotensin I converting enzyme activity in the conscious rat. Expressed as Inhibition of AI pressor response at 2 hr at a dose of 14.3 mg/kg po; format: organism-based; parameters: dose 14.3 mg/kg; summary of the method: as §2
Rattus norvegicus [9] = assay: Plasma ANF Concentration in the Conscious Rat at a dose of 14.3(po)mg/kg at 1 h; format: functional
Summary of the method: (§3)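 Male Sprague-Dawley rats (275-390 g), catheterized in femoral artery and vein under ketamine (150 mg/kg)/acepromazine, tethered and recovered 24 h, studied conscious. Continuous iv rat ANF(99-126) infusion at 450 ng/kg/min for 5 h; baseline blood at 60 min, then oral dosing, sampling at 30-240 min.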

Rattus norvegicus [10] = assay: Plasma ANF Concentration in the Conscious Rat at a dose of 14.3(po)mg/kg at 2 h; format: functional; summary of the method: as §3
Rattus norvegicus [11] = assay: Plasma ANF Concentration in the Conscious Rat at a dose of 14.3(po)mg/kg at 4 h; format: functional; summary of the method: as §3
Rattus norvegicus [12] = assay: Plasma ANF Concentration in the Conscious Rat at a dose of 14.3(po)mg/kg at 0.5 h; format: functional; summary of the method: as §3
[13] = biological target: T1, Angiotensin-converting enzyme (Rattus norvegicus); assay: Compound was tested for plasma inhibition of Angiotensin I converting enzyme activity in the conscious rat. Expressed as Inhibition of AI pressor response at 6 hr at a dose of 13.5 mg/kg po; format: organism-based; parameters: dose 13.5 mg/kg; summary of the method: as §1
[14] = biological target: T1, Angiotensin-converting enzyme (Rattus norvegicus); assay: Compound was tested for plasma inhibition of Angiotensin I converting enzyme activity in the conscious rat. Expressed as Inhibition of AI pressor response at 1 hr at a dose of 13.5 mg/kg po; format: organism-based; parameters: dose 13.5 mg/kg; summary of the method: as §2
[15] = biological target: T1, Angiotensin-converting enzyme (Rattus norvegicus); assay: Compound was tested for plasma inhibition of Angiotensin I converting enzyme activity in the conscious rat. Expressed as Inhibition of AI pressor response at 4 hr at a dose of 13.5 mg/kg po; format: organism-based; parameters: dose 13.5 mg/kg; summary of the method: as §1
[16] = biological target: T1, Angiotensin-converting enzyme (Rattus norvegicus); assay: Compound was tested for plasma inhibition of Angiotensin I converting enzyme activity in the conscious rat. Expressed as Inhibition of AI pressor response at 2 hr at a dose of 13.5 mg/kg po; format: organism-based; parameters: dose 13.5 mg/kg; summary of the method: as §2
[17] = biological target: T1, Angiotensin-converting enzyme (Rattus norvegicus); assay: Compound was tested for plasma inhibition of Angiotensin I converting enzyme activity in the conscious rat. Expressed as Inhibition of AI pressor response at 2 hr at a dose of 11.7 mg/kg po; format: organism-based; parameters: dose 11.7 mg/kg; summary of the method: as §2
[18] = biological target: T1, Angiotensin-converting enzyme (Rattus norvegicus); assay: Compound was tested for plasma inhibition of Angiotensin I converting enzyme activity in the conscious rat. Expressed as Inhibition of AI pressor response at 6 hr at a dose of 11.7 mg/kg po; format: organism-based; parameters: dose 11.7 mg/kg; summary of the method: as §1
[19] = biological target: T1, Angiotensin-converting enzyme (Rattus norvegicus); assay: Compound was tested for plasma inhibition of Angiotensin I converting enzyme activity in the conscious rat. Expressed as Inhibition of AI pressor response at 4 hr at a dose of 11.7 mg/kg po; format: organism-based; parameters: dose 11.7 mg/kg; summary of the method: as §2
Rattus norvegicus [20] = assay: Plasma ANF Concentration in the Conscious Rat at a dose of 11.7(po)mg/kg at 1 h; format: functional
Summary of the method: (§4)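 Male Sprague-Dawley rats (275-390 g) received femoral artery and vein catheters under ketamine (150 mg/kg)/acepromazine and recovered for 24 h, tethered, before study conscious. ratANF(99-126) was infused at 450 ng/kg/min iv for 5 h. Baseline blood was drawn at 60 min into the infusion, then compound was given po.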

Rattus norvegicus [21] = assay: Plasma ANF Concentration in the Conscious Rat at a dose of 11.7(po)mg/kg at 2 h; format: functional; summary of the method: as §4
Rattus norvegicus [22] = assay: Plasma ANF Concentration in the Conscious Rat at a dose of 11.7(po)mg/kg at 4 h; format: functional; summary of the method: as §4
Rattus norvegicus [23] = assay: Plasma ANF Concentration in the Conscious Rat at a dose of 11.7(po)mg/kg at 0.5 h; format: functional; summary of the method: as §4
[24] = biological target: T1, Angiotensin-converting enzyme (Rattus norvegicus); assay: Compound was tested for plasma inhibition of Angiotensin I converting enzyme activity in the conscious rat. Expressed as Inhibition of AI pressor response at 1 hr at a dose of 11.7 mg/kg po; format: organism-based; parameters: dose 11.7 mg/kg; summary of the method: as §2
[25] = biological target: T1, Angiotensin-converting enzyme (Rattus norvegicus); assay: Compound was tested for plasma inhibition of Angiotensin I converting enzyme activity in the conscious rat. Expressed as Inhibition of AI pressor response at 6 hr at a dose of 14.5 mg/kg po; format: organism-based; parameters: dose 14.5 mg/kg; summary of the method: as §1
[26] = biological target: T1, Angiotensin-converting enzyme (Rattus norvegicus); assay: Compound was tested for plasma inhibition of Angiotensin I converting enzyme activity in the conscious rat. Expressed as Inhibition of AI pressor response at 1 hr at a dose of 14.5 mg/kg po; format: organism-based; parameters: dose 14.5 mg/kg; summary of the method: as §2
[27] = biological target: T1, Angiotensin-converting enzyme (Rattus norvegicus); assay: Compound was tested for plasma inhibition of Angiotensin I converting enzyme activity in the conscious rat. Expressed as Inhibition of AI pressor response at 4 hr at a dose of 14.5 mg/kg po; format: organism-based; parameters: dose 14.5 mg/kg; summary of the method: as §1
[28] = biological target: T1, Angiotensin-converting enzyme (Rattus norvegicus); assay: Compound was tested for plasma inhibition of Angiotensin I converting enzyme activity in the conscious rat. Expressed as Inhibition of AI pressor response at 2 hr at a dose of 14.5 mg/kg po; format: organism-based; parameters: dose 14.5 mg/kg; summary of the method: as §2

With `CCCCOC(=O)[C@H](Cc1ccc(O)cc1)NC(=O)C1(NC(=O)[C@H](SC(=O)CN2CCCCC2)C(C)C)CCCC1` the inhibition [1] was 26%, the inhibition [2] was 65% and the inhibition [3] was 50%. For the same molecule, the inhibition [4] was 55%.

Work on `CCOC(=O)[C@H](Cc1ccc(OC(=O)c2cccnc2)cc1)NC(=O)C1(NC(=O)[C@H](SC(C)=O)C(C)C)CCCC1` yielded an inhibition [5] of 60%, an inhibition [6] of 78% and an inhibition [7] of 67%. It also gave an inhibition [8] of 75%, a Control (Rattus norvegicus [9]) of 234% and a Control (Rattus norvegicus [10]) of 246%. For the same molecule, the Control (Rattus norvegicus [11]) was 277% and the Control (Rattus norvegicus [12]) was 246%.

`CCOC(=O)Oc1ccc(C[C@H](NC(=O)C2(NC(=O)[C@H](SC(C)=O)C(C)C)CCCC2)C(=O)OCC)cc1` was tested, and the inhibition [13] was 21%, the inhibition [14] was 24% and the inhibition [15] was 25%. It also gave an inhibition [16] of 28%.

In the case of `COC(=O)[C@H](Cc1ccc(OC)cc1)NC(=O)C1(NC(=O)[C@H](SC(C)=O)C(C)C)CCCC1`, the inhibition [17] is reported as 90%, the inhibition [18] is reported as 78% and the inhibition [19] is reported as 87%. It also gave a Control (Rattus norvegicus [20]) of 337%, a Control (Rattus norvegicus [21]) of 263% and a Control (Rattus norvegicus [22]) of 342%. The Control (Rattus norvegicus [23]) was 279% and the inhibition [24] was 97%.

For `CCOC(=O)[C@H](Cc1ccc(OC)cc1)NC(=O)C1(NC(=O)[C@H](SC(C)=O)C(C)C)CCCC1`, the inhibition [17] was 81%, the inhibition [18] was 77% and the inhibition [19] was 79%. It also gave a Control (Rattus norvegicus [20]) of 346%, a Control (Rattus norvegicus [21]) of 250% and a Control (Rattus norvegicus [22]) of 251%. The Control (Rattus norvegicus [23]) was 275% and the inhibition [24] was 73%.

For `CCCCOC(=O)[C@H](Cc1ccc(O)cc1)NC(=O)C1(NC(=O)[C@H](SC(=O)CN2CCOCC2)C(C)C)CCCC1`, the inhibition [25] was 12%, the inhibition [26] was 57% and the inhibition [27] was 34%. For the same molecule, the inhibition [28] was 53%.
